Source: ChEMBL document CHEMBL4680079, “Discovery of a Quinoline-4-carboxamide Derivative with a Novel Mechanism of Action, Multistage Antimalarial Activity, and Potent in Vivo Efficacy” (J Med Chem, 2016)
Converted amounts (≈) assume the structure as drawn.

Legend:
[1] = Intrinsic clearance in Sprague-Dawley rat liver microsomes at 0.5 uM in presence of NADPH incubated upto 30 mins by UPLC-MS/MS analysis; type: ADME, Microsome; details: 0.5 h
Summary of the method: (§1)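 Compound at 0.5 μM incubated with female CD1 mouse, male Sprague-Dawley rat or pooled human liver microsomes (0.5 mg/mL, 50 mM potassium phosphate, pH 7.4). Reaction started with excess NADPH. Samples taken at 0-30 min, quenched in acetonitrile, analysed by UPLC-MS/MS. Verapamil used as control, single time course.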

Plasmodium falciparum [2] = test: Antiplasmodial activity against chloroquine-sensitive Plasmodium falciparum 3D7 infected in human red blood cells assessed as growth inhibition by SYBR Green fluorescence assay; type: functional, organism-based, RBC; details: 3D7, Erythrocyte
Summary of the method: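 P. falciparum 3D7 grown in 5% human red cells in RPMI 1640 (pH 7.3) with 0.5% Albumax II, hypoxanthine and gentamicin at 37°C under 1% O₂/3% CO₂. Growth measured by SYBR green fluorescence (ex 485/em 528 nm), with mefloquine as assay control. EC50 calculated.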

[3] = Oral bioavailability in NMRI mouse at 10 mg/kg administered via gavage by UPLC-MS/MS analysis; type: ADME, organism-based; details: in vivo
Summary of the method: (§2)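 Female NMRI mice (n=3) dosed by oral gavage as a solution at 10 mg free base/kg (10 mL/kg; vehicle 5 or 10% DMSO, 40% PEG400). Blood levels measured by UPLC-MS/MS. Parameters derived from the blood concentration-time curve.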

[4] = Toxicity in NMRI mouse assessed as maximum tolerated dose administered twice a day for 4 days; details: in vivo, time 4 day
[5] = Clearance in NMRI mouse blood at 3 mg/kg, iv administered as bolus dose by UPLC-MS/MS analysis; type: ADME, organism-based
Summary of the method: (§3)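 Intravenous bolus solution, 3 mg free base/kg (5 mL/kg; 10% DMSO, 90% saline), given to female NMRI mice (n=3). Compound level in blood determined by UPLC-MS/MS. PK parameters derived from the blood concentration-time curve.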

[6] = Kinetic aqueous solubility of the compound by laser nephelometry; type: physicochemical; details: read-out: Kinetic_solubility
Summary of the method: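 Kinetic solubility measured by laser nephelometry. DMSO serial dilutions diluted into water to give final 100–5 μg/mL at 1.0% DMSO. Read immediately, in triplicate aliquots.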

Plasmodium berghei [7] = test: Antiplasmodial activity against Plasmodium berghei ANKA infected in NMRI mouse assessed as survival days at 30 mg/kg, po QD for 4 days; type: functional; details: time 4 day
[8] = Volume of distribution at steady state in NMRI mouse at 3 mg/kg, iv administered as bolus dose by UPLC-MS/MS analysis; type: ADME, organism-based; details: in vivo, read-out: Vdss; summary of the method: as §3
[9] = AUC in NMRI mouse at 10 mg/kg, po administered as gavage by UPLC-MS/MS analysis; type: ADME, organism-based; design: dose 10 mg/kg; details: in vivo; summary of the method: as §2
[10] = Intrinsic clearance in CD1 mouse liver microsomes at 0.5 uM in presence of NADPH incubated upto 30 mins by UPLC-MS/MS analysis; type: ADME, Microsome; details: 0.5 h; summary of the method: as §1
[11] = Protein binding in CD1 mouse plasma measured after 5 hr by UPLC-MS/MS analysis based equilibrium dialysis method; type: ADME, cell-free; details: mouse, 5 h
Summary of the method: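 Equilibrium dialysis of female CD1 mouse plasma spiked at 10 μg/mL (12-14 kDa membrane) against isotonic buffer for 5 h at ~37°C with shaking. Unbound fraction taken as the buffer/plasma peak-area ratio by UPLC-MS/MS. n=6 replicates, run in triplicate.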

[12] = Half-life in NMRI mouse at 3 mg/kg, iv administered as bolus dose by UPLC-MS/MS analysis; type: ADME, organism-based; details: in vivo; summary of the method: as §3
Plasmodium berghei [13] = test: Antiplasmodial activity against Plasmodium berghei ANKA infected in NMRI mouse assessed as reduction in parasitemia at 30 mg/kg, po QD for 4 days; type: functional; design: scale not given: the % may be the effect or the level left; details: time 4 day
Summary of the method: (§4)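 Female NMRI mice (n=3 per group, randomized, not blinded) infected with GFP-transfected P. berghei ANKA. Oral dosing once daily for 4 days in 10% DMSO/40% PEG400/50% water or HPMC suspension vehicle. Parasitaemia measured by flow cytometry on blood collected 96 h after infection. Mice watched for toxicity over 4 h post-dose each day.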

[14] = Intrinsic clearance in human liver microsomes at 0.5 uM in presence of NADPH incubated upto 30 mins by UPLC-MS/MS analysis; type: ADME, Microsome; details: 0.5 h; summary of the method: as §1
[15] = Permeability of the compound at 10 uM incubated for 5 hrs by UPLC-MS/MS analysis based PAMPA method; type: ADME; details: read-out: permeability
Summary of the method: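 PAMPA run on a lipid-oil-lipid tri-layer filter at pH 7.4. Compound at 10 μM in PBS (DMSO ≤5%) in donor wells, PBS in acceptor wells, kept 5 h at room temperature. Both compartments quantified by UPLC-MS/MS. Data accepted only when recovery exceeded 70%.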

[16] = Tmax in NMRI mouse at 10 mg/kg, po administered as gavage by UPLC-MS/MS analysis; type: ADME, organism-based; details: in vivo; summary of the method: as §2
[17] = target: Voltage-gated inwardly rectifying potassium channel KCNH2 (Homo sapiens, UniProt Q12809); test: Inhibition of human ERG by IonWorks patch-clamp electrophysiology method
Summary of the method: (§5)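 hERG K⁺ channel inhibition measured by IonWorks patch-clamp electrophysiology. Eight-point concentration-response curves made from 3-fold serial dilutions down from the maximum final assay concentration. Each curve generated on 2 occasions.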

[18] = Cmax in NMRI mouse at 10 mg/kg, po administered as gavage by UPLC-MS/MS analysis; type: ADME, organism-based; design: route oral, dose 10 mg/kg; details: in vivo; summary of the method: as §2
hERG (KCNH2) = hERG (KCNH2) (Homo sapiens, UniProt Q12809); test: Inhibition of human ERG at 11 uM by IonWorks patch-clamp electrophysiology method relative to control; summary of the method: as §5
MRC5 = test: Antiproliferative activity against human MRC5 cells assessed as reduction in cell viability after 68 hrs by resazurin dye based fluorescence assay; details: MRC5, 68 h
Summary of the method: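 MRC-5 fibroblasts plated overnight as monolayers, exposed to compound pre-diluted in MEM for 68 h. Resazurin then added (final 50 μM) for 3 h, fluorescence read at ex 528/em 590 nm. Signal converted to % inhibition against high- and no-inhibition controls. Plates accepted at Z' > 0.5.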

HepG2 = test: Antiproliferative activity against human HepG2 cells assessed as reduction in cell viability; type: cell-based
Plasmodium falciparum [19] = test: Antiplasmodial activity against late stage (IV/V) Plasmodium falciparum NF54 gametocytes transfected with GFP-LUC assessed as growth inhibition incubated for 72 hrs by mitotracker Red-CMXROS dye based fluorescence microscopic analysis; type: functional, organism-based; details: NF54, 72 h
Summary of the method: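 NF54 pfs16-LUC-GFP stage IV–V gametocytes (10% parasitaemia, 0.1% haematocrit) exposed to compound in 0.4% DMSO, three concentrations per log, for 72 h at 37°C under 5% CO2/5% O2/90% N2. MitoTracker Red CM-H2Xros then added for 16 h and viable gametocytes counted by imaging.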

Plasmodium berghei [20] = test: Antiplasmodial activity against Plasmodium berghei ANKA infected in NMRI mouse assessed as survival days at 1 mg/kg, po QD for 4 days; type: functional; details: time 4 day
Plasmodium berghei [21] = test: Antiplasmodial activity against Plasmodium berghei ANKA infected in NMRI mouse assessed as reduction in parasitemia at 1 mg/kg, po QD for 4 days; type: functional; design: scale not given: the % may be the effect or the level left; details: time 4 day; summary of the method: as §4
Plasmodium berghei [22] = test: Antiplasmodial activity against Plasmodium berghei ANKA infected in NMRI mouse assessed as survival days at 10 mg/kg, po QD for 4 days; type: functional; details: time 4 day
Plasmodium berghei [23] = test: Antiplasmodial activity against Plasmodium berghei ANKA infected in NMRI mouse assessed as survival days at 3 mg/kg, po QD for 4 days; type: functional; details: time 4 day
Plasmodium berghei [24] = test: Antiplasmodial activity against Plasmodium berghei ANKA infected in NMRI mouse assessed as reduction in parasitemia at 10 mg/kg, po QD for 4 days; type: functional; design: scale not given: the % may be the effect or the level left; details: time 4 day; summary of the method: as §4
Plasmodium berghei [25] = test: Antiplasmodial activity against Plasmodium berghei infected in NMRI mouse assessed as reduction in parasitemia at 3 mg/kg, po QD for 4 days; type: functional; design: scale not given: the % may be the effect or the level left; details: time 4 day; summary of the method: as §4

Sequence of Voltage-gated inwardly rectifying potassium channel KCNH2 (Q12809 whole entry): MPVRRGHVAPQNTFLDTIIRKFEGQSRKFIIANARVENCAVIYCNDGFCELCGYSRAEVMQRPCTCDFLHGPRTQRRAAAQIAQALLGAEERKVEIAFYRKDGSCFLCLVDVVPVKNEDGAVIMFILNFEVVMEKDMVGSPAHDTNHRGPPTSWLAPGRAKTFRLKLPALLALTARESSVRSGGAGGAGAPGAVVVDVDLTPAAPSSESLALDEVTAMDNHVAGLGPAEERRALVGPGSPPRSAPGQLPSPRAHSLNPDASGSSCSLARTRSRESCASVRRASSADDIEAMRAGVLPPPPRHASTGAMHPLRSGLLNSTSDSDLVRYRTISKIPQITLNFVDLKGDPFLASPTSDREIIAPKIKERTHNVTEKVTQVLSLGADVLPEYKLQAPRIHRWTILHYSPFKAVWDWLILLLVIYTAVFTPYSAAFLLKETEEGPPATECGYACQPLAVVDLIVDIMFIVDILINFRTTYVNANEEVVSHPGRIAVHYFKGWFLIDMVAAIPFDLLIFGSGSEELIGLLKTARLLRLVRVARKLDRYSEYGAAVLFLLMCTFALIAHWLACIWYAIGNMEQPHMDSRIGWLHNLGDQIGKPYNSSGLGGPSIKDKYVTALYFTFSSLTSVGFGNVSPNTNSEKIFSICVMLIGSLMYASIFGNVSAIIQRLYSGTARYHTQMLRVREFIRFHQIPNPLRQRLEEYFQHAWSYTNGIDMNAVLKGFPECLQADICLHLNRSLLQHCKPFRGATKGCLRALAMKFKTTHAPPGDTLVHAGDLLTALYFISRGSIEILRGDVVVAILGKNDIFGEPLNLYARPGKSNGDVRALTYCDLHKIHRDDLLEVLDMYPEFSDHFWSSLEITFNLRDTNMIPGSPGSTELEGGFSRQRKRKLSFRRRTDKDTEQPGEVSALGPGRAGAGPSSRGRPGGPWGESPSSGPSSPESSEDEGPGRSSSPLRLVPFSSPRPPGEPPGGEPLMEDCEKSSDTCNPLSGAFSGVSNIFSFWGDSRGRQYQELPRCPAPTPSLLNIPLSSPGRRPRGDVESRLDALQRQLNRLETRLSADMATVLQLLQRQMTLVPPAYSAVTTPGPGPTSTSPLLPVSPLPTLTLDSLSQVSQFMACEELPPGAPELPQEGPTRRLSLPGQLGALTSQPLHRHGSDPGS
Sequence of hERG (KCNH2) (Q12809 whole entry): as above

| SMILES | EC50 (Plasmodium falciparum [2]) [µM] | solubility kinetic [6] [µM] | CLH [10] [mL/min/g] | PPB [11] [%] | Papp at 5 h, 10 µM [15] [×10⁻⁶ cm/s] | EC50 (MRC5) [µM] | EC50 (HepG2) [µM] | other results |
| --- | --- | --- | --- | --- | --- | --- | --- | --- |
| O=C(NCCN1CCCC1)c1cc(NCCCN2CCOCC2)nc2ccc(F)cc12 | 0.07 | 230 (≈ 98.8 µg/mL) | 0.8 | 59 | 0.23 | 41 |  | CLH [1]: < 0.5 mL/min/g; bioavailability [3]: 15%; MTD at 96 h [4]: 300 mg/kg; clearance [5]: 14 mL/min/kg; Survival (Plasmodium berghei [7]): 7 days; Vd [8]: 3 L/kg; AUC [9]: 1550 ng·h/mL; half-life [12]: 3.2 h; Activity (Plasmodium berghei [13]): 93%; CLH [14]: < 0.5 mL/min/g; Tmax [16]: 2 h; IC50 [17]: > 11 µM; Cmax [18]: 315 ng/mL; inhibition at 11 µM (hERG (KCNH2)): 16% |
| CN(CCN1CCCC1)C(=O)c1cc(-c2ccc(CN3CCOCC3)cc2)nc2ccc(F)cc12 | 0.087 | > 210 | < 0.5 |  | 13.7 |  | > 50 |  |
| COc1cc(C)c2c(Oc3cccc(C(F)(F)F)c3)c(OC)cc(NC(C)CCCN)c2n1 (configuration not stated) [TAFENOQUINE] |  |  |  |  |  |  |  | EC50 (Plasmodium falciparum [19]): 5.25 µM |
| O=C(NCCN1CCCC1)c1cc(-c2ccc(CN3CCOCC3)c(F)c2)nc2ccc(F)cc12 | 0.0006 | > 208 | 1 |  | 6.3 | 19 |  | Survival (Plasmodium berghei [20]): 11 days; Activity (Plasmodium berghei [21]): 99.8% |
| O=C(NCCN1CCCC1)c1cc(-c2ccc(CN3CCOCC3)cc2Cl)nc2ccc(F)cc12 | 0.003 | > 201 | 0.5 | 56 |  | > 50 |  |  |
| O=C(NCCN1CCC1)c1cc(-c2ccc(CN3CCOCC3)cc2)nc2ccc(F)cc12 | 0.004 | 71 (≈ 31.8 µg/mL) | 0.5 |  | 7.5 |  | 41 | Survival (Plasmodium berghei [22]): 20.3 days; Survival (Plasmodium berghei [23]): 9.3 days; Activity (Plasmodium berghei [24]): 99.1%; Activity (Plasmodium berghei [25]): 99.2% |
